Data as given in ChEMBL document CHEMBL1121487, “Fluorinated pyrimidine nucleosides. 4. Synthesis and antitumor testing of a series of 2',5'-dideoxy- and 2',3',5'-trideoxynucleosides of 5-fluorouracil” (1980).

Experiments:
Sarcoma-180 [1] = assay: Percent reduction against sarcoma 180J tumor growth in mice when administered intraperitoneally at dose 40 mg/kg; assay type: functional, Mus musculus; conditions: route intraperitoneal
In short: (§1)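 Mice bearing sarcoma 180J were dosed intraperitoneally eight times (mg/kg per dose, ×8). Read-outs were percent reduction in tumor growth and the number of mice surviving out of the number tested at each dose level. Mouse deaths were taken as toxicity.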

[2] = (§2) Percent reduction against sarcoma 180J tumor growth in mice when administered intraperitoneally at dose 25 mg/kg; assay type: functional, Mus musculus; conditions: route intraperitoneal; in short: as §1
[3] = Antitumor activity against sarcoma 180J infected mice was evaluated as ratio of number of survivors to the number of tested animals at dose 25 mg/kg, ip; 22/22; assay type: functional; in short: as §1
[4] = Antitumor activity against sarcoma 180J infected mice was evaluated as ratio of number of survivors to the number of tested animals at dose 40 mg/kg, ip; 17/24; assay type: functional; in short: as §1
Sarcoma-180 [5] = assay: Percent reduction against sarcoma 180J tumor growth in mice when administered intraperitoneally at dose 100 mg/kg; assay type: functional, Mus musculus; conditions: route intraperitoneal
In short: (§3)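 Sarcoma 180J tumor model in mice, with eight intraperitoneal doses per schedule (mg/kg ip × 8). Read-out is percent reduction in tumor growth. Toxicity was tracked as the number of surviving mice out of the number tested, with group sizes of 8 to 24 mice.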

Sarcoma-180 [6] = assay: Percent reduction against sarcoma 180J tumor growth in mice when administered intraperitoneally at dose 200 mg/kg; assay type: functional, Mus musculus; conditions: route intraperitoneal; in short: as §3
[7] = Antitumor activity against sarcoma 180J infected mice was evaluated as ratio of number of survivors to the number of tested animals at dose 200 mg/kg, ip; 12/16; assay type: functional; in short: as §1
[8] = Antitumor activity against sarcoma 180J infected mice was evaluated as ratio of number of survivors to the number of tested animals at dose 100 mg/kg, ip; 15/16; assay type: functional; in short: as §1
[9] = Antitumor activity against sarcoma 180J infected mice was evaluated as ratio of number of survivors to the number of 8 tested animals at dose 200 mg/kg, ip; 8/8; assay type: functional; in short: as §1
Sarcoma-180 [10] = assay: as §2; assay type: functional, Mus musculus; conditions: route intraperitoneal; in short: as §3
Sarcoma-180 [11] = assay: Percent reduction against sarcoma 180J tumor growth in mice when administered intraperitoneally at dose 50 mg/kg; assay type: functional, Mus musculus; conditions: route intraperitoneal; in short: as §3
Sarcoma-180 [12] = assay: Percent reduction against sarcoma 180J tumor growth in mice when administered intraperitoneally at dose 12.5 mg/kg; assay type: functional, Mus musculus; conditions: route intraperitoneal; in short: as §3
[13] = Antitumor activity against sarcoma 180J infected mice was evaluated as ratio of number of survivors to the number of tested animals at dose 25 mg/kg, ip; 16/16; assay type: functional; in short: as §1
[14] = Antitumor activity against sarcoma 180J infected mice was evaluated as ratio of number of survivors to the number of tested animals at dose 12.5 mg/kg, ip; 8/8; assay type: functional; in short: as §1
[15] = Antitumor activity against sarcoma 180J infected mice was evaluated as ratio of number of survivors to the number of tested animals at dose 200 mg/kg, ip; 11/16; assay type: functional; in short: as §1
[16] = Antitumor activity against sarcoma 180J infected mice was evaluated as ratio of number of survivors to the number of tested animals at dose 100 mg/kg, ip; 18/24; assay type: functional; in short: as §1
[17] = Antitumor activity against sarcoma 180J infected mice was evaluated as ratio of number of survivors to the number of tested animals at dose 50 mg/kg, ip; 16/16; assay type: functional; in short: as §1
[18] = Antitumor activity against sarcoma 180J infected mice was evaluated as ratio of number of survivors to the number of tested animals at dose 100 mg/kg, ip; 7/8; assay type: functional; in short: as §1
[19] = Antitumor activity against sarcoma 180J infected mice was evaluated as ratio of number of survivors to the number of tested animals at dose 200 mg/kg, ip; 8/8; assay type: functional; in short: as §1
[20] = Antitumor activity against sarcoma 180J infected mice was evaluated as ratio of number of survivors to the number of tested animals at dose 200 mg/kg, ip; 15/16

## O=c1[nH]cc(F)c(=O)[nH]1 [FLUOROURACIL]
Sarcoma-180 [1]
  Reduction: 87%
[2]
  Reduction: 38%
[3]
  Ratio: 22
[4]
  Ratio: 17

## O=c1[nH]c(=O)n(C2CCCO2)cc1F (stereo not drawn) [TEGAFUR]
Sarcoma-180 [5]
  Reduction: 46%
Sarcoma-180 [6]
  Reduction: 81%
[7]
  Ratio: 12
[8]
  Ratio: 15

## C[C@H]1O[C@@H]2C[C@H]1Oc1ncc(F)c(=O)n12
Sarcoma-180 [6]
  Reduction: 28%
[9]
  Ratio: 8

## O=c1[nH]c(=O)n([C@H]2C[C@H](O)[C@@H](CO)O2)cc1F [FLOXURIDINE]
Sarcoma-180 [5]
  Reduction: 93%
Sarcoma-180 [6]
  Reduction: 93%
Sarcoma-180 [10]
  Reduction: 61%
Sarcoma-180 [11]
  Reduction: 85%
Sarcoma-180 [12]
  Reduction: 26%
[13]
  Ratio: 16
[14]
  Ratio: 8
[15]
  Ratio: 11
[16]
  Ratio: 18
[17]
  Ratio: 16

## CC1CC[C@H](n2cc(F)c(=O)[nH]c2=O)O1 (stereo partly drawn)
Sarcoma-180 [5]
  Reduction: 35%
Sarcoma-180 [6]
  Reduction: 81%
[7]
  Ratio: 12
[18]
  Ratio: 7

## C[C@H]1O[C@@H](n2cc(F)c(=O)[nH]c2=O)C[C@H]1O
Sarcoma-180 [6]
  Reduction: 6%
[19]
  Ratio: 8

## C[C@H]1O[C@@H](n2cc(F)c(=O)[nH]c2=O)C[C@@H]1O
Sarcoma-180 [6]
  Reduction: 0%
[20]
  Ratio: 15
